In ChEMBL document CHEMBL1777742, “Synthesis, cytotoxic activities and cell cycle arrest profiles of naphtho[2,1-α]pyrrolo[3,4-c]carbazole-5,7(6H,12H)-dione glycosides” (Bioorg Med Chem Lett, 2011):
The source made the active and inactive calls. The rule behind the calls is not given here.

Experiments:
Format in all cases: functional, cell-based
MCF7 [1] = test: Cell cycle arrest in human MCF7 cells assessed as accumulation of cells at S phase at 10 uM after 24 hrs by FACS analysis
Method in brief: (§1)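 MCF-7 breast cells were exposed to each compound at 10 μM for 24 h. Cell-cycle distribution was then analysed by FACS, reading the percentage of cells in G1 and S phases.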

MCF7 [2] = test: Cytotoxicity against human MCF7 cells
PC-3 = test: Cytotoxicity against human PC3 cells
BXPC-3 [3] = test: Cytotoxicity against human BxPC3 cells
MDA-MB-231 = test: Cytotoxicity against human MDA-MB-231 cells
A549 = test: Cytotoxicity against human A549 cells
MDA-MB-468 = test: Cytotoxicity against human MDA-MB-468 cells
HCT-116 = test: Cytotoxicity against human HCT116 cells
MDA-MB-435 = test: Cytotoxicity against human MDA-MB-435 cells
MCF7 [4] = test: Cell cycle arrest in human MCF7 cells assessed as accumulation of cells at G1 phase at 10 uM after 24 hrs by FACS analysis; method in brief: as §1
BXPC-3 [5] = test: Cell cycle arrest in human BxPC3 cells assessed as accumulation of cells at S phase at 10 uM after 24 hrs by FACS analysis
Method in brief: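 BxPC3 cells were treated with each compound at 10 μM. The cell-cycle profile was determined by FACS as the percentage of cells in each phase, including S and G2/M.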

MCF7 [6] = test: Cell cycle arrest in human MCF7 cells assessed as decrease of cells at S phase at 10 uM after 24 hrs by FACS analysis
Method in brief: (§2)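 Cells were treated with a single 10 μM concentration and analysed by FACS for cell-cycle distribution. The read-out was the percentage of cells in the G1, S and G2/M phases. A 24 h exposure is stated for MCF-7; no duration is given for BxPC3.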

BXPC-3 [7] = test: Cell cycle arrest in human BxPC3 cells assessed as accumulation of cells at G2/M phase at 10 uM after 24 hrs by FACS analysis; method in brief: as §2

SMILES	Activity (MCF7 [1])	IC50 (MCF7 [2]) [µM]	IC50 (PC-3) [µM]	IC50 (BXPC-3 [3]) [µM]	IC50 (MDA-MB-231) [µM]	IC50 (A549) [µM]	IC50 (MDA-MB-468) [µM]	IC50 (HCT-116) [µM]	IC50 (MDA-MB-435) [µM]	Activity (MCF7 [4])	Activity (BXPC-3 [5])	Activity (MCF7 [6])	Activity (BXPC-3 [7])
O=C1NC(=O)c2c1c1c3ccccc3ccc1c1c2c2ccccc2n1[C@@H]1O[C@H](CO)[C@@H](O)[C@H]1O	Active	5.3	2.4	5.3	2.4	2.1	4.4	3.8	3.2	inactive	Active		
O=C1NC(=O)c2c1c1c3ccccc3ccc1c1c2c2ccccc2n1[C@@H]1O[C@H](CO)[C@@H](O)[C@H](O)[C@H]1O	Active	6.1	2.3	5.4	2.7	2.8	6.1	5.1	3.5	inactive	Active		
O=C1NC(=O)c2c1c1c3ccccc3ccc1c1c2c2ccccc2n1[C@H]1OC[C@@H](O)[C@@H](O)[C@H]1O	Active	4.8	2.1	6.6	3.3	2	3.4	6	3.3	inactive			
O=C1NC(=O)c2c1c1c3ccccc3ccc1c1c2c2ccccc2n1[C@H]1C[C@H](O)[C@@H](CO)O1	Active	7.3	2.6	7.4	3.3	3.4	9.1	8.7	4.1	inactive	Active		
C[C@@H]1O[C@@H](n2c3ccccc3c3c4c(c5c6ccccc6ccc5c32)C(=O)NC4=O)[C@H](O)[C@H](O)[C@H]1O	Active	4.5	2.7	7.3	4.7	2.8	5	3.1	3.6	inactive			
O=C1NC(=O)c2c1c1c3ccccc3ccc1c1[nH]c3ccccc3c21		8.3	5.9	8.3	8.1	2.6	> 10	5.7	5.7	Active		Active	Active
